In ChEMBL document CHEMBL3763071, “Selective Human Estrogen Receptor Partial Agonists (ShERPAs) for Tamoxifen-Resistant Breast Cancer” (J Med Chem, 2016):
Activity calls are given as the source filed them. The calls are words filed in the database; no cut-off is given here.

Legend:
[1] = biological target: T1, Estrogen receptor (Homo sapiens) (UniProt P03372); test: Partial agonist activity at biotinylated ERalpha LBD (unknown origin) assessed as increase in SRC3 coactivator recruitment after 1 hr by TR-FRET assay
T1 sequence (whole entry): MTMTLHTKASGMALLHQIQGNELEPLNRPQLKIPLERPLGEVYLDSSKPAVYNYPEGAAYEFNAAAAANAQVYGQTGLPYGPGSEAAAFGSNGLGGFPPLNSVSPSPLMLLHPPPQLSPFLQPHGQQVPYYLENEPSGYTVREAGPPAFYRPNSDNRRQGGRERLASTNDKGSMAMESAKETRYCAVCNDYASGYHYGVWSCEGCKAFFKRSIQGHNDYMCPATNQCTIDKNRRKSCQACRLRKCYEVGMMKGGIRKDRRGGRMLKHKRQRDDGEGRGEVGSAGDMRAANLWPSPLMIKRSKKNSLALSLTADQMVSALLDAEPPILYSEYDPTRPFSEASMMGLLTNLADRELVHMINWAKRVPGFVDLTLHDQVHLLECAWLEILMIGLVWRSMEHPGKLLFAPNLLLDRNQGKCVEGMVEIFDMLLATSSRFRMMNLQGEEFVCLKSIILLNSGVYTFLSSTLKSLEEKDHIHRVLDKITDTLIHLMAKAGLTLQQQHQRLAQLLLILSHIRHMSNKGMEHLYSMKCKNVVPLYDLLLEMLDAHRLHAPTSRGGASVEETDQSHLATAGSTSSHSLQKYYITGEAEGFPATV
Procedure, shortened: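 Biotinylated ERα LBD (1 nM) premixed with streptavidin-terbium (0.25 nM). Fluorescein-labelled SRC3 was titrated with ligand at 20 μM. Incubation ran 1 h at room temperature in the dark. Read-out was TR-FRET: excitation 340 nm, emission 495 and 520 nm, 100-μs delay. Background from parallel wells without LBD was subtracted, and signal was plotted against log SRC3.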

[2] = biological target: T1, Estrogen receptor (Homo sapiens); test: Antagonist activity at ERalpha in human MCF7:WS8 cells assessed as E2-induced ERE activation after 18 hrs by luciferase reporter gene assay; type: cell-based
Procedure, shortened: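 ERE-luciferase reporter in MCF-7:ws8 cells held in stripped medium 3 days, co-transfected with 3×ERE (Xenopus vitellogenin A2)-firefly luciferase and pRL-TK Renilla plasmids for 6 h. […] Average of three passages.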

[3] = biological target: T1, Estrogen receptor (Homo sapiens); test: Partial agonist activity at estrogen receptor alpha in human MCF7:WS8 cells at 100 nM after 6 hrs in presence of 100 nM GPR30 inhibitor G15 by luciferase reporter gene assay; type: cell-based
[4] = (§1) Antiproliferative activity against tamoxifen resistant human MCF7:5C cells assessed as inhibition of cell growth at 1 nM after 9 days by MTS assay; type: functional; conditions: 216 h
Procedure, shortened: (§2)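 Tamoxifen-resistant MCF-7:5C cells (long-term estrogen-deprived MCF-7:ws8, phenol red-free RPMI with charcoal-dextran FBS) seeded 5000/well overnight, treated at 1, 10 or 100 nM with renewal every 3 days. […] Triplicates in at least three passages.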

[5] = (§3) Antiproliferative activity against tamoxifen resistant human MCF7:5C cells assessed as inhibition of cell growth at 100 nM after 9 days by MTS assay; type: functional; conditions: 216 h; procedure, shortened: as §2
[6] = biological target: T1, Estrogen receptor (Homo sapiens); test: Partial agonist activity at biotinylated ERalpha LBD (unknown origin) assessed as inhibition of E2-induced SRC3 coactivator recruitment after 1 hr by TR-FRET assay
[7] = Cytotoxicity against human MCF7:WS8 cells at 0.1 to 1 uM after 3 days by MTT assay; type: cell-based; conditions: mcf7:ws8, 72 h
[8] = biological target: T2, Estrogen receptor (Homo sapiens, UniProt P03372); test: Agonist activity at estrogen receptor alpha in human MCF7:WS8 cells after 18 hrs by dual luciferase reporter assay; type: cell-based
T2 sequence (P03372 whole entry): T1 sequence (whole entry)

[9] = biological target: T2, Estrogen receptor; test: Partial agonist activity at ERalpha in human MCF7:WS8 cells after 18 hrs by luciferase reporter gene assay; type: cell-based
Procedure, shortened: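 MCF-7:ws8 cells kept in stripped medium 3 days, then transiently co-transfected (6 h) with 3×ERE-firefly luciferase and pRL-TK Renilla plasmids. […] EC50 and Emax derived; mean ± s.e.m. from at least three passages.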

[10] = (§4) Antiproliferative activity against tamoxifen resistant human MCF7:5C cells assessed as inhibition of cell growth at 10 nM after 9 days by MTS assay; type: functional; conditions: 216 h; procedure, shortened: as §2
[11] = tested on: MCF7:5C; test: as §1; type: functional; procedure, shortened: as §2
[12] = tested on: MCF7:5C; test: as §4; type: functional; procedure, shortened: as §2
[13] = tested on: MCF7:5C; test: as §3; type: functional; procedure, shortened: as §2
[14] = tested on: T47D:A18; test: Antitumor activity against tamoxifen resistant human T47D:A18 cells overexpressing PKC-alpha xenografted into BALB/c athymic mouse assessed as reduction in tumor size at 100 mg/kg administered via oral gavage daily measured upto 2 weeks; type: functional, organism-based
Procedure, shortened: (§5)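 T47D:A18/PKCα xenografts established 12 weeks before dosing. Compound given orally at 100 mg/kg daily for 2 weeks in 0.1% Tween 80/10% PEG400/0.5% CMC, plus drinking water replaced by hydrogel suspension at 0.25 mg/mL. Tumor area (length/2 × width/2 × π) by calipers weekly; uteri excised and weighed at sacrifice (control n = 4, treated n = 6).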

[15] = tested on: Mus musculus; test: Toxicity in BALB/c athymic mouse xenografted with tamoxifen-resistant human T47D:A18 cells overexpressing PKC-alpha assessed as uterine weight at 100 mg/kg administered via oral gavage daily; type: organism-based; conditions: in vivo; procedure, shortened: as §5

Compound	inhibition at 0.001 µM [4]	inhibition at 0.1 µM [5]	Activity [7]	EC50 ([8]; read-out: EC50)	inhibition at 0.01 µM [10]	inhibition [11]	inhibition [12]	further results
Oc1ccc(Oc2sc3cc(O)ccc3c2-c2ccc(F)cc2)cc1 [TTC-352]	50.6%	123%	Non-toxic	0.8 nM	104%	–	–	Activity [1]: Active; inhibition [2]: Dose-dependent effect; Activity [3]: Active; Activity [6]: Active; EC50 [9]: 0.8 nM
Oc1ccc2c(-c3ccc(F)cc3)c(Oc3ccc(F)cc3)sc2c1	–	86.6%	Non-toxic	36.8 nM	–	inactive	inactive	–
O=C(c1ccc(C(F)(F)F)cc1)c1c(-c2ccc(F)cc2)sc2cc(O)ccc12	55.6%	108%	Non-toxic	61.5 nM	69.7%	–	–	–
Cc1ccc(C(=O)c2sc3cc(O)ccc3c2-c2ccc(F)cc2)cc1	13.3%	110%	Non-toxic	717 nM	7.4%	–	–	–
CS(=O)(=O)c1ccc(C(=O)c2sc3cc(O)ccc3c2-c2ccc(F)cc2)cc1	–	18.9%	Non-toxic	436 nM	–	inactive	inactive	–
CN(C)c1ccc(C(=O)c2sc3cc(O)ccc3c2-c2ccc(F)cc2)cc1	4.1%	111%	Non-toxic	30.6 nM	15.1%	–	–	–
O=C(c1ccc(F)cc1)c1sc2cc(O)ccc2c1-c1ccc(F)cc1	–	131%	Non-toxic	18.5 nM	32.4%	inactive	–	–
Oc1ccc(Oc2c(-c3ccc(F)cc3)sc3cc(O)ccc23)cc1	–	–	Non-toxic	6.2 nM	–	inactive	inactive	inhibition [13]: inactive
O=C(c1ccc(C(F)(F)F)cc1)c1sc2cc(O)ccc2c1-c1ccc(F)cc1	–	88.6%	Non-toxic	5.2 nM	15.4%	inactive	–	Activity [14]: Active; Activity [15]: Non-toxic
O=C(c1ccc(OCCN2CCCCC2)cc1)c1c(-c2ccc(O)cc2)sc2cc(O)ccc12 [RALOXIFENE]	–	–	Non-toxic	–	–	inactive	inactive	inhibition [13]: inactive
O=C(c1ccc(O)cc1)c1sc2cc(O)ccc2c1-c1ccc(F)cc1	95.4%	100%	Non-toxic	0.2 nM	99.8%	–	–	–
Oc1ccc2c(-c3ccc(F)cc3)c(Oc3ccc(F)c(F)c3)sc2c1	–	84.6%	Non-toxic	33.4 nM	–	inactive	inactive	–
Cc1ccc(C(=O)c2c(-c3ccc(O)cc3)sc3cc(O)ccc23)cc1	11.5%	109%	Non-toxic	2.6 nM	60.2%	–	–	–
N#Cc1ccc(C(=O)c2sc3cc(O)ccc3c2-c2ccc(F)cc2)cc1	2%	64.2%	Non-toxic	58.7 nM	–	–	–	–
O=C(c1ccc(C(F)(F)F)cc1)c1c(-c2ccc(Cl)cc2)sc2cc(O)ccc12	–	–	Non-toxic	121 nM	–	inactive	inactive	inhibition [13]: inactive
Oc1ccc2c(-c3ccc(F)cc3)c(Oc3ccc(Cl)cc3)sc2c1	–	30.7%	Non-toxic	76.1 nM	–	inactive	inactive	inhibition [2]: Dose-dependent effect; EC50 [9]: 76.1 nM
Oc1ccc2cc(-c3ccc(F)cc3)sc2c1	–	–	–	–	–	–	–	EC50 [8]: Not Active
O=C(c1sc2cc(O)ccc2c1-c1ccc(F)cc1)C1CCCCC1	21.4%	147%	Non-toxic	1 nM	134%	–	–	–
Oc1ccc2c(-c3ccc(F)cc3)csc2c1	–	–	–	–	–	–	–	EC50 [8]: Not Active
C#Cc1ccc(C(=O)c2sc3cc(O)ccc3c2-c2ccc(F)cc2)cc1	31.4%	85.6%	Non-toxic	5.3 nM	79.9%	–	–	Activity [1]: Active; inhibition [2]: Dose-dependent effect; Activity [14]: Active; Activity [6]: Active; EC50 [9]: 5.3 nM
O=C(c1sc2cc(O)ccc2c1-c1ccc(F)cc1)C1CC1	–	146%	Non-toxic	13.9 nM	79.6%	inactive	–	–
